Experimental data pooled from the literature.
Lines come from different studies, so protocols differ.
Read-out: tubulin polymerisation
Mode: inhibitor

COc1ccc([S+]([O-])c2ccc(OC)c(OC)c2OC)cc1 (centres unmarked)
IC50 (absorbance; pH 6.6): > 40 µM

COc1ccc(/C=C\c2cc(OC)c(OC)c(OC)c2)cc1O
IC50 (absorbance): 1.4 µM

COc1ccc(Sc2ccccc2)c(OC)c1OC
IC50 (absorbance; pH 6.6): > 40 µM

CCCOc1ccc(N(C)c2cc(C)nc3ccc(Cl)cc23)cc1
IC50: 5.4 µM

COc1cc2c(cc1O)CCN(Cc1cc(OC)c(OC)c(OC)c1)C2
IC50 (absorbance): > 20 µM

COc1ccc(N(C)c2nc(C)nc3c2C[C@@H](C)C3)cc1 (racemic)
IC50 (absorbance): 1.9 µM

COc1ccc(C(=O)c2cc3c(-c4ccccc4)c(O)ccc3o2)cc1
IC50 (absorbance): 2.8 µM

COc1cc2c(cc1OS(N)(=O)=O)CCN(Cc1cc(OC)c(OC)c(OC)c1)C2
IC50 (absorbance): > 20 µM

COc1ccc(N(C)c2nc(C)nc3c2CCC3)cc1
IC50 (absorbance): 1.6 µM

COc1ccc(S(=O)(=O)c2ccccc2)c(OC)c1OC
IC50 (absorbance; pH 6.6): > 40 µM

CCCOc1ccc(Nc2cc(C)nc3ccc(Cl)cc23)cc1
IC50: > 100 µM
